Compounds with a hit are over-represented: about 1.8% of the library has one in this group of screens.
Tn6 DDE FP = inhibitors of Tn6 peptide binding to human fibrin DD(E); AID 720509; Fibrin DD(E) TRITC-Tn6 fluorescence polarization displacement; 370,000 tested, 0.21% active; P02675; inhibition, % at 8.3 µM;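 active means inhibition above a per-campaign cutoff: mean of compounds within control limits plus 3 SD, cut at about 15% in these data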;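 further: 0% = median of all compound wells on the plate and 100% = blocking peptide control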
ABHD4 inh = ABHD4 (mouse) inhibition, primary FP screen | Q8VD66 | purified mABHD4, FP-Rh probe fluorescence polarization | inhibition, % at 8.92 µM | 370,000 tested, 0.54% active | AID 720543;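 active means inhibition exceeding the mean over every tested compound plus 3 SD, cut at about 30% in these data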;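 further: 0% = plate median of compound wells and 100% = S159A mutant with DMSO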
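Assay system: wild-type mouse ABHD4 protein; compound: single nominal dose of 8.92 µM, 0.89% DMSO final; schedule: 45 min + 60 min at 25 °C; measured by: FP readout, ex 525 nm / em 598 nm; evaluation: % inhibition of FP-Rh probe binding versus controls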
HTRA1 inh = blocks human HTRA1 serine peptidase. recombinant HTRA1, FP-rhodamine activity-based probe, fluorescence polarization. inhibition, % at 5.96 µM. 340,000 tested, 0.5% active; in the data active means inhibition above about 36%;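 further: 0% = enzyme with DMSO and 100% = wells lacking enzyme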
SIAE inh = blocks human sialic acid acetylesterase | SIAE FP-Rh probe binding, fluorescence polarization | inhibition, % at 9.66 µM | 370,000 tested, 0.69% active;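 active means inhibition above a cutoff: mean of compounds within the control limits plus 3 SD of those, cut at about 17% in these data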;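 further: 0% = plate median of compound wells and 100% = probe without SIAE protein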
Target sequence (Q9HAT2 whole entry, looked up): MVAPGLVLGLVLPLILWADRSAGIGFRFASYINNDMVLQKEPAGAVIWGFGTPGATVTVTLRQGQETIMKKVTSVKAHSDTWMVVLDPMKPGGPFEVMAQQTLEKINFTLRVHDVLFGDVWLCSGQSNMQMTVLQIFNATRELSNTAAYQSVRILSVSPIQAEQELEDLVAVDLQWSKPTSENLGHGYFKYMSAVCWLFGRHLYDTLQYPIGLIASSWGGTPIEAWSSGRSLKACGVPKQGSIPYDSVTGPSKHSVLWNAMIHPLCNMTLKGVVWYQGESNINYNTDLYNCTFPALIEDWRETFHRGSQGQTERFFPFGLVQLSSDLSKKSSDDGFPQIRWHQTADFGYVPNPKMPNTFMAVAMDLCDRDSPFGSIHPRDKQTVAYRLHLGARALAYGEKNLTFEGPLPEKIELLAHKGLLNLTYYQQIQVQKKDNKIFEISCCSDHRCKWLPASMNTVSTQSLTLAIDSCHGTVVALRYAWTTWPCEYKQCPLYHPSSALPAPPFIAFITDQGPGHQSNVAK
Tn7 DDE FP = inhibitors of Tn7 peptide binding to human fibrin DD(E); FP displacement of FITC-Tn7 peptide from fibrin DD(E); 0% = median of compound wells per plate; inhibition, % at 8.3 µM; 370,000 tested, 0.13% active;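 active means inhibition above the mean of compounds falling within the control limits plus 3 SD of them, cut at about 14% in these data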;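 further: 0% = plate median of compound wells and 100% = 10 µM Aha-Tn7 peptide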
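Assay system: human fibrin DD(E). Input: DD(E) 2 µM final. Medium: Tris buffer with calcium and detergent, pH 7.8. Compound dosing: single point at 8.3 µM. Timing: 10 min plus 3 h, room temperature. Technique: fluorescence polarization of the labelled Tn7 tracer. Read-out: percent inhibition. Replicates: singlicate testing.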
TCR-CD3 inh = human TCR-CD3 binding inhibition. AID 651800. 360,000 tested, 0.37% active. inhibition, % at 9.4 µM. TAMRA-labeled TCR probe fluorescence, biochemical; in the data active means inhibition above about 19%;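 further: recombinant mutant TCR 2C K166C tagged with TAMRA read by polarization; 0% = receptor in buffer alone and 100% = receptor with positive control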
DDE Tn6 FP ctr = counter-screen hit for Tn6 peptide-fibrin DD(E) binding disruption | shares compounds with Tn6 DDE FP | TRITC-Tn6 fluorescence polarization displacement; 0% = median of compound wells, not DMSO | inhibition, % at 8.3 µM | 680 tested, 2% active;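 active means inhibition above the mean of test compounds lying between the control limits plus 3 SD of those, cut at about 14% in these data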;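 further: 0% = median of compound wells and 100% = wells with Aha-Tn7 blocking peptide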
DDE Tn6 confirm = confirmation of inhibitors of Tn6 binding to human fibrin DD(E). shares compounds with Tn6 DDE FP. FP displacement of TRITC-Tn6 peptide from DD(E); 0% = per-plate median of test wells. inhibition, % at 8.3 µM. 680 tested, 10% active. AID 720631;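 active means inhibition above the mean of compounds lying within the control limits plus 3 SD, cut at about 16% in these data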;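 further: 100% = high control wells holding a competing inhibitor peptide at 10 µM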
ABHD4 confirm = ABHD4 (mouse) inhibition, FP confirmation. shares compounds with ABHD4 inh. purified mABHD4, FP-Rh probe fluorescence polarization. inhibition, % at 8.92 µM. 1,800 tested, 55% active;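 active means mean inhibition across replicates above the hit cutoff set in the primary screen, cut at about 30% in these data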;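 further: 0% = wild-type ABHD4 with DMSO and 100% = catalytically dead S159A mutant with DMSO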
SIAE confirm = confirmation of human SIAE inhibitors; shares compounds with SIAE inh; SIAE FP-Rh activity-based probe, fluorescence polarization; inhibition, % at 9.66 µM; 2,300 tested, 13% active; AID 1117263;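 active means mean inhibition of the replicates above the hit cutoff set in the primary screen, cut at about 17% in these data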;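 further: 0% = SIAE with DMSO and probe and 100% = probe without SIAE; inhibitors lower polarization as more probe stays unbound to SIAE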
An asterisk follows results filed as active; / = no result shown; ! = a repeat was not active.

SMILES	Tn6 DDE FP	ABHD4 inh	HTRA1 inh	SIAE inh	Tn7 DDE FP	TCR-CD3 inh	DDE Tn6 FP ctr	DDE Tn6 confirm	ABHD4 confirm	others
COc1ccc(CCNC(=O)c2ccccc2NS(=O)(=O)c2cc(C(=O)O)ccc2OC)cc1	-1	33*	-4	-14	7	-5	/	/	24
O=C(NCc1ccc(C(=O)N2CCCC2)cc1)c1cccc(Br)c1	4	4	/	-1	5	/	/	/	/
O=C(Nc1nc2c(Br)cccc2s1)c1ccc2c(c1)OCCO2	38*	-30	/	22*	-3	/	3	-9	/	SIAE confirm=-60
N#C/C(=C\c1cccnc1)C(=O)Nc1ccc(O)cc1F	49*	67*	23	11	0	-19	-2	-1	11
O=C(O)c1ccc(NS(=O)(=O)c2ccc3c(c2)C2C=CCC2C(c2ccccc2F)N3)cc1 (stereo not drawn)	-14	42*	22	6	-3	-1	/	/	26
COc1cc(N)c2ncccc2c1Br	19*	62*	24	7	6	13	1	-1	28
COc1ccc2[nH]c3c(NCCC4=CCCCC4)ncnc3c2c1	-12	39*	1	50*	-3	0	/	/	61*	SIAE confirm=45*
COc1cccc(C(NC(C)=O)c2nc(-c3cccc4cccnc34)cs2)c1 (stereo not drawn)	1	-5	/	1	-4	0	/	/	/
COc1ccc(NC(=O)CSc2nnc(-c3cccs3)o2)cc1Cl	2	-3	/	-1	-2	/	/	/	/
COC(=O)c1ccc(=O)c2nc3/c(=C/O)c(O)cc(=O)c3[nH]c12	8	57*	61*	47*	2	140*	/	/	59*	SIAE confirm=28*
COc1ccc(NC(=O)C(c2cc3c(cc2[N+](=O)[O-])OCO3)N(C)Cc2ccccc2)cc1 (stereo not drawn)	31*	67*	-23	15	1	16	2	1	-27
Nc1ccc(N2CCOCC2)c(S(=O)(=O)Nc2ccccc2Cl)c1	18*	19	10	39*	5	19	6	4	/	SIAE confirm=2
CC(C)C1OC2(C)OC(=N)C1(C#N)C(C#N)(C#N)C2c1ccccc1 (stereo not drawn)	20*	35*	7	22*	9	18	-3	2	/	SIAE confirm=10
O=C(COc1ccccc1Cl)NC(=S)Nc1ccccc1N1CCCC1	16*	41*	-7	4	8	13	11	5	-8
C[n+]1c2cc(N)ccc2cc2ccc(N)cc21	-3	30*!	33	25*!	-7	13	/	/	43*
O=C1NCCCc2c1oc1ccc(O)cc21	-9	-5	-3	5	-2	-2	/	/	/
COC(=O)[C@H](CC(C)C)N(CCc1cn(Cc2ccc(C)cc2)nn1)S(=O)(=O)c1ccc(F)cc1Br	-7	-2	/	1	2	/	/	/	/
CC(=O)Nc1ccc(C(/C=C/c2ccccc2)Cc2ccccc2)cc1 (stereo not drawn)	-1	-32	/	-10	4	/	/	/	/
CC1=CC(=O)C=CC1=Nc1ccc(N(C)C)cc1	22*	64*	/	17*	-7	-5	2	-2	57*	SIAE confirm=12
CC(COc1cccc(C#N)c1)CN1CCC(C(O)(c2ccccc2)c2ccccc2)CC1 (stereo not drawn)	-2	-1	/	0	-2	/	/	/	/
O=C(NC(=S)Nc1cccc(S(=O)(=O)NC2=NCCC2)c1)c1cc(-c2ccco2)nc2ccccc12	-5	8	4	0	-2	17	/	/	/
COc1cccc(CNC(=O)C2CCC(CNS(=O)(=O)c3cccc4cccnc34)CC2)c1OC (stereo not drawn)	12	1	/	1	10	/	/	/	/
C[C@H]1C(C(=O)N(C)C2CCCCC2)=Cc2c(n(-c3ccc(F)cc3)c(=O)n2CCCOc2ccccc2)C=C1c1ccccc1	-4	7	/	-1	0	-3	/	/	/
Clc1ccc(-n2c(SCc3cccc4ccccc34)nnc2-c2ccccc2)cc1	-8	-3	/	-12	0	/	/	/	/
COC(=O)C1=C(N)Oc2cc(N(C)C)ccc2C1c1ccccc1OC (stereo not drawn)	36*	47*	4	5	7	-9	7	-9	-20
SMILES	Tn6 DDE FP	ABHD4 inh	HTRA1 inh	SIAE inh	Tn7 DDE FP	TCR-CD3 inh	DDE Tn6 FP ctr	DDE Tn6 confirm	ABHD4 confirm	others
CN1CC=C2C(C#N)=C(N)C(C#N)(C#N)[C@H](c3cccc(Cl)c3)C2C1 (stereo partly drawn)	18*	31*	22	8	-2	5	4	-4	-2
Cn1cc(CCOCc2ccccn2)c2ccccc21	-4	4	/	4	1	4	/	/	/
CCOC1=CC2=C(C(=O)C(Cl)=CC2=O)[C@@H]2CN(S(=O)(=O)c3ccc(C)cc3)[C@@H](c3ccccc3)[C@H]12	-13	89*	/	23*	-2	15	/	/	101*	SIAE confirm=18*
C=CCNc1nc(Nc2ccc(OC)c(OC)c2)c2sc(-c3ccccc3)cc2n1	-6	42*	/	25*	1	-6	/	/	51*	SIAE confirm=33*
COc1ccccc1NC(=O)c1ccccc1Nc1ccccc1	-8	-10	-26	4	3	0	/	/	/
O=S1(=O)c2ccc(N3CCN(Cc4ccccc4F)CC3)cc2Oc2ccccc2CN1Cc1cn(Cc2ccc(C(F)(F)F)cc2)nn1	-11	-5	/	-1	5	/	/	/	/
O=C(NCCCN1CCOCC1)C1Nc2ccc(OC(F)(F)F)cc2C2C=CCC12 (stereo not drawn)	0	14	28	13	1	-2	/	/	/
CCCCN(C)c1c(C)nc2ccc(C(=O)Nc3cc(-c4ccccc4)ccc3OC)cn12	2	40*	/	4	5	8	/	/	56*
CC(C)[C@H](NC(=O)C1CC1)C(=O)N1CCC[C@H]1C(=O)NCc1ccccc1	-3	7	/	8	6	-1	/	/	/
Cc1ccc(C2CC(=O)Oc3cc(O)ccc32)cc1 (stereo not drawn)	34*	55*	30	19*	7	10	-4	8	44*	SIAE confirm=11
Oc1ccc(Nc2ccc3ccccc3c2)cc1	4	39*	/	20*	-1	6	/	/	56*	SIAE confirm=15
Cc1cc(-c2nc3cccnc3s2)ccc1NS(=O)(=O)c1cccs1	-2	46*	-13	-4	3	-1	/	/	-2
C(#CC1=CCCCC1)CNCc1ccccc1	-4	7	/	5	1	/	/	/	/

Screening data as filed in PubChem BioAssay.
